In ChEMBL document CHEMBL2380309, “Design, synthesis, and biological evaluation of new 2'-deoxy-2'-fluoro-4'-triazole cytidine nucleosides as potent antiviral agents” (Eur J Med Chem, 2013):

How the values were obtained:
[1] = system: Human immunodeficiency virus 1; assay: Antiviral activity against HIV1 expressing VSV glycoprotein plasmid infected in human 293T cells treated 15 mins before viral infection measured after 48 hrs by luciferase reporter gene assay; assay type: functional, organism-based; conditions: Human immunodeficiency virus 1, HEK-293T
Summary of the method: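 293T cells plated 6×10⁴/well one hour before infection. Compound preincubated 15 min, then VSVG-pseudotyped env-deficient HIV-1 (pNL4-3.luc.R-E-, from Ca₃(PO₄)₂ co-transfection of 293T) added. Solvent-only control. After 48 h, cells lysed and luciferase activity read by luminometer. EC50 is the mean of at least two independent determinations.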

[2] = Cytotoxicity against human MT2 cells by MTT assay; assay type: cell-based
[3] = Selectivity index, ratio of CC50 for human MT2 cells to EC50 for HIV1; assay type: toxicity, cell-based; conditions: read-out: Ratio CC50/EC50
[4] = Selectivity index, ratio of CC50 for human HepG2.2.15 cells to EC50 for HBV infected in human HepG2.2.15 assessed as reduction of viral s-antigen production
[5] = Cytotoxicity against human HepG2.2.15 cells after 3 days by MTT assay; assay type: cell-based, HepG2 2.2.15
Summary of the method: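 HepG2.2.15 cells, kept in RPMI 1640 with 10% FBS and G418 at 37°C under 5% CO2, were seeded at 1×10⁵ cells/well and cultured 24 h. They were then exposed to four compound concentrations (5 wells each) for 3 days, with drug-free cells as control. MTT (5 mg/mL) was added for 4 h at 37°C, formazan dissolved in DMSO, and A490 read. Survival was expressed as % of control, and CC50 was taken by Reed-Muench from at least two independent determinations.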

Hepatitis B virus [6] = assay: Antiviral activity against HBV infected in human HepG2.2.15 assessed as reduction of viral s-antigen production […] by ELISA; assay type: functional, organism-based; conditions: HepG2 2.2.15
Hepatitis B virus [7] = assay: Antiviral activity against HBV infected in human HepG2.2.15 assessed as reduction of viral e-antigen production […] by ELISA; assay type: functional, organism-based; conditions: HepG2 2.2.15
[8] = Selectivity index, ratio of CC50 for human HepG2.2.15 cells to EC50 for HBV infected in human HepG2.2.15 assessed as reduction of viral e-antigen production

CCCCc1cn([C@]2(CO)O[C@@H](n3ccc(N)nc3=O)[C@@H](F)[C@@H]2O)nn1
EC50 [1]: 300 nM | CC50 [2]: ≥ 25000 nM

CCc1ccc(-c2cn([C@]3(CO)O[C@@H](n4ccc(N)nc4=O)[C@@H](F)[C@@H]3O)nn2)cc1
EC50 [1]: 600 nM | CC50 [2]: ≥ 25000 nM

Nc1ccn([C@@H]2O[C@@](CO)(n3ccnn3)[C@@H](O)[C@@H]2F)c(=O)n1
selectivity ratio [3]: > 278 | EC50 [1]: 90 nM | CC50 [2]: ≥ 25000 nM

Cc1ccc(-c2cn([C@]3(CO)O[C@@H](n4ccc(N)nc4=O)[C@@H](F)[C@@H]3O)nn2)cc1
Ratio CC50/EC50 [4]: 49800 | CC50 at 72 h [5]: 498000 nM | EC50 [1]: 3700 nM | CC50 [2]: ≥ 25000 nM | EC50 (Hepatitis B virus [6]): 10 nM | EC50 (Hepatitis B virus [7]): > 1000 nM

Nc1ccn([C@@H]2O[C@@](CO)(n3cc(C4CC4)nn3)[C@@H](O)[C@@H]2F)c(=O)n1
CC50 at 72 h [5]: 834000 nM | EC50 [1]: 600 nM | CC50 [2]: ≥ 25000 nM | EC50 (Hepatitis B virus [6]): 120 nM | EC50 (Hepatitis B virus [7]): 1000 nM

Nc1ccn([C@@H]2O[C@@](CO)(n3cc(C4(O)CCCC4)nn3)[C@@H](O)[C@@H]2F)c(=O)n1
EC50 [1]: 1300 nM | CC50 [2]: ≥ 25000 nM

Nc1ccn([C@@H]2O[C@@](CO)(n3cc(CC4CCCCC4)nn3)[C@@H](O)[C@@H]2F)c(=O)n1
EC50 [1]: 4800 nM | CC50 [2]: ≥ 25000 nM

CC(C)(C)c1cn([C@]2(CO)O[C@@H](n3ccc(N)nc3=O)[C@@H](F)[C@@H]2O)nn1
selectivity ratio [3]: > 278 | EC50 [1]: 80 nM | CC50 [2]: ≥ 25000 nM

[N-]=[N+]=N[C@]1(CO)O[C@@H](n2ccc(N)nc2=O)[C@@H](F)[C@@H]1O [RO-0622]
EC50 [1]: 0.3 nM | CC50 [2]: > 10000 nM

Nc1ccn([C@@H]2O[C@@](CO)(n3cc(-c4ccccc4)nn3)[C@@H](O)[C@@H]2F)c(=O)n1
selectivity ratio [3]: > 278 | CC50 at 72 h [5]: 566000 nM | EC50 [1]: 83 nM | CC50 [2]: ≥ 25000 nM | Ratio CC50/EC50 [8]: 2264 | EC50 (Hepatitis B virus [6]): 100 nM | EC50 (Hepatitis B virus [7]): 250 nM

Cc1cn([C@H]2C[C@H](N=[N+]=[N-])[C@@H](CO)O2)c(=O)[nH]c1=O [ZIDOVUDINE]
EC50 [1]: 84 nM | CC50 [2]: ≥ 25000 nM
